Data from ChEMBL document CHEMBL1152806, “Discovery of a potent, selective, and orally efficacious pyrimidinooxazinyl bicyclooctaneacetic acid diacylglycerol acyltransferase-1 inhibitor” (J Med Chem, 2009).
Activity calls are given as the source filed them. The calls are words filed in the database; no cut-off is given here.

What was measured:
Rattus norvegicus [1] = test: Reduction of plasma triacylglycerol excursion in 14 hrs fasted Han-Wistar rat at 0.3 mg/kg, po treated 2 hrs before bolus corn oil administration measured 1.5 hrs post corn oil challenge by oral lipid tolerance test relative to control; assay type: functional; set-up: scale not given: the % may be the effect or the level left
How it was run: (§1)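 Male Han-Wistar rats (~230 g) on chow diet were fasted 14 h and given compound by oral gavage, suspended in HPMC/Tween. A corn oil bolus (5 mL/kg) followed 2 h later. After 1.5 h, blood was drawn from the abdominal vena cava and plasma TAG measured colorimetrically (GPO-PAP). Result is % reduction versus vehicle-treated controls; n = 6.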

[2] = Volume of distribution at steady state in marmosets at 1 to 3 mg/kg; assay type: ADME, organism-based; set-up: dose 1-3 mg/kg; conditions: callitrichinae sp., in vivo; read-out: Vdss
[3] = Bioavailability in rat at 1 to 3 mg/kg; assay type: ADME, organism-based; conditions: in vivo
Plasma [4] = test: Fraction unbound in human plasma by LC-UVMS; assay type: ADME, cell-free
How it was run: (§2)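 Equilibrium dialysis in plasma of the relevant species at 37 °C; free and bound drug quantified by LC-UVMS; reported as % free.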

CYP2C9 = CYP2C9 (Homo sapiens, UniProt P11712); test: Inhibition of CYP2C9 at 30 uM; assay type: ADME
Rattus norvegicus [5] = test: Reduction of plasma triacylglycerol excursion in 14 hrs fasted Han-Wistar rat at 1 mg/kg, po treated 2 hrs before bolus corn oil administration measured 1.5 hrs post corn oil challenge by oral lipid tolerance test relative to control; assay type: functional; set-up: scale not given: the % may be the effect or the level left; how it was run: as §1
Rattus norvegicus [6] = test: Reduction of adipose triacylglycerol synthesis in 14 hrs fasted Han-Wistar rat assessed as decrease in ratio of [3H]palmitic acid incorporation in to TAG and DAG at 3 mg/kg, po after 1.5 hrs relative to control; assay type: functional; set-up: scale not given: the % may be the effect or the level left
How it was run: (§3)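 Male Han-Wistar rats (~300 g) on chow diet were given compound by oral gavage, suspended in HPMC/Tween. At 1.5 h they were anaesthetised with inactin and a bolus of [3H]-palmitic acid was given via a jugular cannula. Epididymal fat was taken 20 min later, homogenised in duplicate with [14C]-oleic acid internal standard, and lipids separated by HPLC. Result is % reduction of the TAG/DAG label ratio versus vehicle; n = 10.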

[7] = Apparent permeability from basolateral to apical side in MDCK cells at 10 uM; assay type: ADME, cell-based, Canis lupus familiaris; conditions: dog, read-out: permeability
How it was run: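 Cultured MDCK cells incubated with compound at 10 µM; apparent permeability (Papp, ×10^-6 cm/s) measured in both apical-to-basolateral and basolateral-to-apical directions.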

Rattus norvegicus [8] = test: Reduction of adipose triacylglycerol synthesis in 14 hrs fasted Han-Wistar rat assessed as decrease in ratio of [3H]palmitic acid incorporation into TAG and DAG at 1 mg/kg, po after 1.5 hrs relative to control; assay type: functional; set-up: scale not given: the % may be the effect or the level left; how it was run: as §3
Hepatocyte = test: Metabolic stability in rat hepatocytes assessed as conversion to acyl glucuronide form after 2 hrs; assay type: ADME, cell-based
[9] = Volume of distribution at steady state in rat at 1 to 3 mg/kg; assay type: ADME, organism-based; set-up: dose 1-3 mg/kg; conditions: in vivo, read-out: Vdss
[10] = Half life in marmosets at 1 to 3 mg/kg, iv; assay type: ADME, organism-based; set-up: dose 1-3 mg/kg, route intravenous; conditions: callitrichinae sp., in vivo
[11] = Metabolic stability in marmosets alamethicin-activated microsomes assessed as conversion to acyl glucuronide form after 1 hr; assay type: ADME, Microsome; conditions: callitrichinae sp.
HuTu80 = test: Inhibition of triacylglycerol synthesis in human HuTu 80 cells after 30 mins; assay type: functional, cell-based; conditions: HuTu80, 0.5 h
How it was run: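 Confluent HuTu 80 cells in serum-free medium, preincubated 30 min with compound (0.1% DMSO final). Then given 0.12 mM sodium oleate plus 1 µCi/mL 14C-oleate complexed to 0.03 mM BSA. Cells solubilized in SDS and lipids extracted; 14C in triacylglycerol measured by normal-phase HPLC with radio-flow detection. Lowry protein determined.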

[12] = molecular target: T1, Diacylglycerol O-acyltransferase 2 (Homo sapiens) (UniProt Q96PD7); test: Inhibition of human DGAT2 at 10 uM by liquid scintillography
T1 sequence (whole entry): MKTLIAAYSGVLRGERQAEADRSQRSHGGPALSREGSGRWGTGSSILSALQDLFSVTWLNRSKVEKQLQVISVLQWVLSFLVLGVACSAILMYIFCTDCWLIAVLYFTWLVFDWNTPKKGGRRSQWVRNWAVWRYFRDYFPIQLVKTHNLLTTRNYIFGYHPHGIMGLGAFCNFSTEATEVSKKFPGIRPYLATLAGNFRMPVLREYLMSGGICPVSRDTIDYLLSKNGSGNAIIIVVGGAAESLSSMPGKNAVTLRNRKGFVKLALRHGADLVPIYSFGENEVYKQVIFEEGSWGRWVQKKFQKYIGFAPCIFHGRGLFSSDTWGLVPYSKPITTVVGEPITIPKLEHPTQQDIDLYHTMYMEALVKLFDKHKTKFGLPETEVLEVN

[13] = molecular target: T2, Diacylglycerol O-acyltransferase 1 (Homo sapiens, UniProt O75907); test: Inhibition of human recombinant DGAT1 expressed in Sf9 cells by liquid scintillography
T2 sequence (O75907 whole entry): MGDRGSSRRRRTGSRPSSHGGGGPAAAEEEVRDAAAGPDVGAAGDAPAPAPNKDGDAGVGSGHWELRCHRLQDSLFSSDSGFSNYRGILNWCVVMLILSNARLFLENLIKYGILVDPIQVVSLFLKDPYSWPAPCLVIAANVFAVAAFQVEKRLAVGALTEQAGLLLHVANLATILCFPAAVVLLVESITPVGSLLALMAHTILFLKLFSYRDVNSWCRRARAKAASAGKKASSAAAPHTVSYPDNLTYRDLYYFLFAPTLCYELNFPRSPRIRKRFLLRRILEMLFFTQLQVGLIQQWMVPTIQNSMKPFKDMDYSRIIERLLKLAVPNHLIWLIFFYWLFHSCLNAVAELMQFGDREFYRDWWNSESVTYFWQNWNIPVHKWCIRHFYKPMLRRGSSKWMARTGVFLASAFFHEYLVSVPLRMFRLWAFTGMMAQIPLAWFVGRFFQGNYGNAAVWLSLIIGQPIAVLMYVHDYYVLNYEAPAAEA

Mus musculus = test: Inhibition of dietary-induced obesity in obese […] mouse model assessed as reduction in body weight at 20 mg/kg, po qd for 3 days relative to start weight; assay type: functional, organism-based; set-up: dose 20 mg/kg
How it was run: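 Female C57BL/6 mice fed high-calorie cafeteria diet for 15 weeks to about 29 g, randomized into groups of 12. Oral gavage (10 mL/kg) once daily for 3 days, 2 h before the dark phase. Body weight recorded daily before dosing and expressed as percent change from day 0, compared with vehicle-treated diet-matched controls.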

CYP1A2 = molecular target: T3, CYP1A2 (Homo sapiens, UniProt P05177); test: Inhibition of CYP1A2 at 30 uM; assay type: ADME
T3 sequence (P05177 whole entry): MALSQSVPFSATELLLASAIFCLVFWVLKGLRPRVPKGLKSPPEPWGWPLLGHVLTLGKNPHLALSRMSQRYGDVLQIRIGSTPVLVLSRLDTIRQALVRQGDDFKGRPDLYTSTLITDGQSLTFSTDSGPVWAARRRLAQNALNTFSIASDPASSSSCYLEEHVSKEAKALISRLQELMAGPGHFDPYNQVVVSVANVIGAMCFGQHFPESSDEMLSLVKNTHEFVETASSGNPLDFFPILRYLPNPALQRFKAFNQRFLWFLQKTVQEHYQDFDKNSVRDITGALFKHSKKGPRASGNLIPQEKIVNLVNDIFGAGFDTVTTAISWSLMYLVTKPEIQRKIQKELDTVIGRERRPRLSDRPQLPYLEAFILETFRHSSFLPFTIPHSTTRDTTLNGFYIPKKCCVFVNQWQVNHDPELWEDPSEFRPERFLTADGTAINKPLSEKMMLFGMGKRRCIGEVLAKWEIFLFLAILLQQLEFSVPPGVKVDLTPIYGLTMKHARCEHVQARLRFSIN

Plasma [14] = test: Fraction unbound in rat plasma by LC-UVMS; assay type: ADME, cell-free; how it was run: as §2
[15] = Plasma clearance in rat at 1 to 3 mg/kg; assay type: ADME, organism-based; set-up: dose 1-3 mg/kg
[16] = Half life in dog at 1 to 3 mg/kg, po; assay type: ADME, organism-based, Canis lupus familiaris; set-up: dose 1-3 mg/kg, route oral; conditions: in vivo
[17] = Metabolic stability in dog alamethicin-activated microsomes assessed as conversion to acyl glucuronide form after 1 hr; assay type: ADME, Canis lupus familiaris, Microsome
[18] = Metabolic stability in dog hepatocytes assessed as conversion to acyl glucuronide form after 2 hrs; assay type: ADME, cell-based, Canis lupus familiaris, Hepatocyte

Chain of CYP2C9 (P11712 whole entry): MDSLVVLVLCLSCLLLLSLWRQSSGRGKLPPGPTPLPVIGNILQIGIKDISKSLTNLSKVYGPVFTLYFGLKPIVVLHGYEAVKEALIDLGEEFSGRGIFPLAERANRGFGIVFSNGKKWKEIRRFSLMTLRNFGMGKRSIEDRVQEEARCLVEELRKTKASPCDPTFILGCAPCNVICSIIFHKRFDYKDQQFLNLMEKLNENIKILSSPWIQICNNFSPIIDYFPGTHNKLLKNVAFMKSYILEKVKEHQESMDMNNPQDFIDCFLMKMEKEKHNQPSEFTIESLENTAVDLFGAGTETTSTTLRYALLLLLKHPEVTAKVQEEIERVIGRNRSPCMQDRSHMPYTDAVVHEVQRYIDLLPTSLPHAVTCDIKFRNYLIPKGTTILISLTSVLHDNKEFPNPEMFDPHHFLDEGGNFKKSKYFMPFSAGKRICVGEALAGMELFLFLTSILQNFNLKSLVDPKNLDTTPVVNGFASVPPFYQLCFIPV

Vd [2]: 0.88 L/kg
bioavailability [3]: 72%
Fu (Plasma [4]): 1%
inhibition at 30 µM (CYP2C9): < 25%
Papp B→A at 10 µM [7]: 26 ×10⁻⁶ cm/s
Stability (Hepatocyte): 18%
Vd [9]: 0.7 L/kg
half-life [10]: 13 h
Stability [11]: 15%
IC50 (HuTu80): 3 nM
inhibition [12]: 0%
IC50 [13]: 15 nM
inhibition at 30 µM (CYP1A2): < 25%
Fu (Plasma [14]): 0.91%
clearance [15]: 1.5 mL/min/kg
half-life [16]: 9.9 h
Stability [17]: 76%
Stability [18]: 38%
Compound: CC1(C)Oc2ncnc(N)c2N=C1c1ccc(C23CCC(CC(=O)O)(CC2)CC3)cc1
Activity (Rattus norvegicus [1]): 57%
Activity (Rattus norvegicus [5]): 72%
Activity (Rattus norvegicus [6]): 57%
Activity (Rattus norvegicus [8]): 37%
Activity (Mus musculus): Active
